In article PMC9398548 (European journal of pharmaceutical sciences : official …, 2020):

Assays:
GLUT5 = type: cell-based, human
How it was run: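 Uses hexose-transporter-null VW4000 yeast expressing human GLUT5, cultured at 30 °C and 180 rpm. Cells were grown one day in YEP/2% maltose with G418, then 1–2 days in YEP/2% fructose starting from OD600 ~0.5. Washed cells in PBS pH 7.4 (OD600 ~10) took up 10 mM C14-fructose for 10 min. Uptake was stopped with ice-cold KPi/LiCl quench buffer pH 5.5, then filtered and scintillation-counted. Controls were 1% DMSO and 100 μM MSNBA. Screening was at 100 μM; three independent measurements.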

CEM cells [1] = assay: Apoptosis induction by flow cytometry; type: cell-based; conditions: IC50 concentration, 24 h
How it was run: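 CEM cells seeded in 24-well plates and held overnight at 37 °C under CO2. Medium was then replaced, and cells were exposed to the test compound for 24 h; untreated cells served as the negative control. Cells were washed in PBS, pelleted at 500 xg and 4 °C, resuspended in ice-cold binding buffer, and stained with annexin V-FITC plus PI for 15 min on ice in the dark. Analysed by flow cytometry, in triplicate.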

white blood cells (WBCs) = assay: MTT assay on non-transformed white blood cells; type: cell-based, human; conditions: 48 h treatment with 100 μM
How it was run: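 WBCs from a healthy adult volunteer were isolated by HiSep centrifugation at 400 xg for 30 min, followed by repeated RBC lysis and PBS washes. Cells were held at 37 °C under 5% CO2 overnight in 96-well plates. Test compound was applied at 2.5–100 μM for 48 h. After two PBS washes, MTT was added for 4 h at 37 °C; formazan was dissolved in DMSO and absorbance read at 570 nm.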

K562 cells = assay: MTT cytotoxicity assay in K562 cells; type: cell-based; conditions: read-out: K562- IC50; MTT, 48 h, Mean±SD, n=3
How it was run: (§1)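 Cells were grown in suspension in RPMI 1640 with 10% FBS and penicillin/streptomycin/amphotericin B at 37 °C under 5% CO2. They were seeded at ~5×10^3 cells/well, kept overnight, then exposed to test compounds diluted in DMSO for 48 h. Cells were pelleted (300 g, 4 °C, 5 min) and washed twice in phosphate buffer. MTT (5 mg/ml stock) was added for 4 h at 37 °C, formazan dissolved in DMSO, and A570 read. Triplicate; IC50 given as mean±SD.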

GLUT1 = biological target: T1, GLUT1 (Homo sapiens, UniProt P11166); type: cell-based
T1 sequence (P11166 1-492): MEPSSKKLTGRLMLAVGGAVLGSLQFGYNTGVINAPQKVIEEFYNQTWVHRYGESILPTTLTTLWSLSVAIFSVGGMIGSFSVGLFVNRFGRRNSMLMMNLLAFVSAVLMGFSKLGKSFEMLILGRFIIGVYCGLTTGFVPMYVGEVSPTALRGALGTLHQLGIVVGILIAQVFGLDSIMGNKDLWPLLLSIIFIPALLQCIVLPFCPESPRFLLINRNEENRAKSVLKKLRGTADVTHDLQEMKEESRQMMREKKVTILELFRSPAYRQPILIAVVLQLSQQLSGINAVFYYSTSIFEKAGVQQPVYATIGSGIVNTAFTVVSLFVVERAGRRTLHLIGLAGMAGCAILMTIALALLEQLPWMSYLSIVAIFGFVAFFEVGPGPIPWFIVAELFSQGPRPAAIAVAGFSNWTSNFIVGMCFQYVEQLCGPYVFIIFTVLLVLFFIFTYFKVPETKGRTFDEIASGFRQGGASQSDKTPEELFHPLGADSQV
How it was run: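 VW4000fgy1 hxt0 yeast carrying human GLUT1 were grown at 30 °C: first in SC-uracil/2% maltose for 2–3 days, then 1–2 days in SC-uracil/2% glucose from OD600 ~0.5. Cells were resuspended in PBS pH 7.4 at OD600 ~10 and given 5 mM C14-glucose for 10 min. Uptake was quenched with ice-cold buffer pH 5.5, filtered, and counted. Controls: 1% DMSO and 200 μM phloretin.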

CEM cells [2] = assay: MTT cytotoxicity assay in CEM cells; type: cell-based; conditions: read-out: CEM- IC50, 48 h, Mean±SD, n=3
How it was run: as §1

GLUT4 = biological target: T2, GLUT4 (Homo sapiens, UniProt P14672); type: cell-based
T2 sequence (P14672 1-509): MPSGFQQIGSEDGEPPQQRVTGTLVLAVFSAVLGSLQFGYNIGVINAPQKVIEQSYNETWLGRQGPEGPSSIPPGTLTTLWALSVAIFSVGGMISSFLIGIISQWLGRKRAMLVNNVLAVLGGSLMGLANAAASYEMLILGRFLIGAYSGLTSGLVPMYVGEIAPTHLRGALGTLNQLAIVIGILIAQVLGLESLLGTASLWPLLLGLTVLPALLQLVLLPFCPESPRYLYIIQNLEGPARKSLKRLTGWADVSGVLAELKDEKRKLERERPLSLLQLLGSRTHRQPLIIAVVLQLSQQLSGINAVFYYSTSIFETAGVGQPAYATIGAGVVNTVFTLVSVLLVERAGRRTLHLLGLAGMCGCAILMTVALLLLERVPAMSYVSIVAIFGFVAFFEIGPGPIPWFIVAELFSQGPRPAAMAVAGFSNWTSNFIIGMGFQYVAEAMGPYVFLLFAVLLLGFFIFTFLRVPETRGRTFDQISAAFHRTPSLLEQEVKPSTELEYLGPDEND
How it was run: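 VW4000fgy1erg4 hxt0 yeast expressing human GLUT4 were cultured at 30 °C, first in SC-uracil/1% maltose and then in SC-uracil/0.2% glucose from OD600 ~0.5. Cells in PBS pH 7.4 (OD600 ~10) were fed 5 mM C14-glucose for 10 min. The reaction was quenched in ice-cold buffer pH 5.5, then filtered and scintillation-counted. Vehicle control was 1% DMSO; 200 μM phloretin served as positive control.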

CEM cells [3] = assay: Cell cycle analysis by flow cytometry; type: cell-based; conditions: IC50 concentration, 24 h
How it was run: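 Cells were seeded in 24-well plates overnight, then given fresh medium and exposed to the test compound for 24 h beside an untreated control. After a PBS wash, cells were fixed in ice-cold 70% ethanol on ice for 2 h, then washed again. They were stained with PI for 15 min at 37 °C and analysed by flow cytometry within 30 min, in triplicate.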

[4] = primary screen, 100 μM compound

O=C(CN1C(=O)SC(=Cc2ccc(Cl)cc2)C1=O)Nc1ccc(Cl)cc1C(F)(F)F [Compound G5, 2-[5-(4-Chlorobenzylidene)-2,4-dioxothiazolidin-3-yl]-N-(4-chloro-2-trifluromethylphenyl) acetamide]
decrease of relative transport activity of GLUT5 (GLUT5; [4]): > 50% | IC50 (GLUT5; read-out: GLUT5 IC50, hxt0 yeast cells expressing GLUT5, 10 mM C14-fructose, 10 minutes): 34.5 ± 2.4 µM | percentage of cells in early apoptotic phase (CEM cells [1]): 1.30% | percentage of cells in late apoptotic phase (CEM cells [1]): 59.22% | percentage of live cells (CEM cells [1]): 25.58% | percentage of necrotic cell population (CEM cells [1]): 13.90% | viable WBC cells (white blood cells (WBCs)): More than 66% | IC50 (K562 cells): 34.9 ± 1.07 µM | decrease of relative transport activity of GLUT1 (GLUT1; [4]): > 50% | IC50 (GLUT1; read-out: GLUT1 IC50, hxt0 yeast cells expressing GLUT1, 5 mM C14-glucose, 10 minutes): 5.4 ± 1.3 µM | IC50 (CEM cells [2]): 13.5 ± 3.88 µM | decrease of relative transport activity of GLUT4 (GLUT4; [4]): > 50% | IC50 (GLUT4; read-out: GLUT4 IC50, hxt0 yeast cells expressing GLUT4, 5 mM C14-glucose, 10 minutes): 9.5 ± 2.8 µM | percentage of cells arrested in G0-G1 phase (CEM cells [3]): 52.0% | percentage of cells arrested in the G2-M phase (CEM cells [3]): 22.1%
